Ends that are not written are not given here.
How the values were obtained:
[1] = tested on: meningeal blood flow (dura mater); test: Laser Doppler flowmetry of meningeal blood flow; type: in vivo, rat
[2] = tested on: ddC-induced tactile hypersensitivity; test: ddC-induced neuropathic pain, paw withdrawal threshold; type: in vivo, rat; settings: single ddC injection
CaV2.2 = CaV2.2 surface localisation; type: cell-based; settings: CAD neuronal cell line, co-expression of CaV2.2 with CBD3 (fused to GFP)
[3] = tested on: distal C-terminus (Ct-dis) of CaV2.2; test: Surface plasmon resonance, immobilized Ct-dis; type: binding; settings: 1/3/5 μM; dissociation monitored for 4 min
How it was run: (§1)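 Test peptide or scrambled control peptide injected at 1, 3 and 5 μM over immobilized CaV2.2 L1 or Ct-dis. Binding was recorded as sensorgrams in resonance units, with dissociation followed for 4 min.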

[4] = tested on: interaction between CRMP-2 and Ct-dis of CaV2.2; test: In vitro binding; settings: Ct-dis-GST, peptide 10 μM
How it was run: (§2)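 GST fusions of the CaV2.2 loop 1 (L1) or distal C-terminus (Ct-dis) incubated in vitro with CRMP-2 alongside test peptide or scrambled control peptide, each at 10 μM. CRMP-2 retained on the fusion proteins was detected by immunoblot with a CRMP-2 antibody.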

neurons [5] = settings: not told
hippocampal neurons = test: Depolarization-induced calcium influx, hippocampal neurons; type: cell-based; settings: plasmid expression
[6] = tested on: interaction between CRMP-2 and L1 of CaV2.2; test: In vitro binding; settings: L1-GST, peptide 10 μM
How it was run: as §2

[7] = tested on: cytosolic loop 1 (L1) of CaV2.2; test: Surface plasmon resonance, immobilized L1; type: binding; settings: 1/3/5 μM; dissociation monitored for 4 min
How it was run: as §1

[8] = tested on: dorsal root ganglion (DRG) neurons; test: Depolarization-induced calcium influx, DRG neurons; type: cell-based; settings: plasmid expression
N-type Ca^2+ channels = type: cell-based; settings: DRGs, Fura-2 imaging
neurons [9] = test: Cell permeation / entry into neurons; settings: in vitro, ex vivo and in vivo
[10] = tested on: interaction between tubulin and CRMP-2; test: Co-immunoprecipitation with CRMP-2 antibody from spinal cord lysates, tubulin; type: binding
formalin-induced edema = test: Formalin-induced paw edema; type: in vivo, rat; settings: formalin 2.5%, compared to saline; 1 h after injection

## COc1cc(CNC(=O)CCCC/C=C/C(C)C)ccc1O [Capsaicin, capsaicin]
[1]; nasally administered capsaicin, 100 nM
  Meningeal blood flow response to capsaicin alone: rapid and robust increase in meningeal blood flow

## Nc1ccn([C@H]2CC[C@@H](CO)O2)c(=O)n1 [ddC, 2',3'-dideoxycytidine]
[2]
  PWT after ddC: exhibited a decrease in PWT

## CBD3 (ARSRLAELRGVPRGL)
CaV2.2
  CaV2.2 localisation on co-expression: almost complete retention of the channel in cytoplasmic aggregates
[3]
  Binding to immobilized Ct-dis: bound to immobilized L1 and Ct-dis proteins
[4]
  Ability of Ct-dis to pull down CRMP-2: dramatic reduction in ability of L1 or Ct-dis proteins to pull down CRMP-2
Neurons [5]
  Cell permeability / entry into neurons: not cell permeant
Hippocampal neurons
  Depolarization-induced calcium influx: reduced depolarization-induced calcium influx
[6]
  Ability of L1 to pull down CRMP-2: dramatic reduction in ability of L1 or Ct-dis proteins to pull down CRMP-2
[7]
  Binding to immobilized L1: bound to immobilized L1 and Ct-dis proteins
[8]
  Depolarization-induced calcium influx: reduced depolarization-induced calcium influx
N-type Ca^2+ channels
  K+-evoked Ca2+ influx, channel selectivity: reduced K^+-evoked Ca^2+ influx selectively through N-type Ca^2+ channels
Neurons [9]
  Passage into cells, time: conjugation of CBD3 to HIV-1 TAT facilitated its passage into cells in vitro, ex vivo and in vivo within minutes
[10]
  Effect on interaction between tubulin and CRMP-2: did not affect the interaction between tubulin and CRMP-2

## CGRP8-37: CGRP antagonist (VTHRLAGLLSRSGGVVKNNFVPTNVGSKAF; ends and bridges not checked; UniProt P06881 90-119, looked up, fragment)
[1]; prior dural administration of CGRP antagonist
  Dependence of capsaicin-induced blood flow changes on CGRP: could be blocked by prior dural administration of the CGRP antagonist, CGRP8-37

## Formalin
formalin-induced edema
  Change in paw thickness: 4 fold
